Test results published in ChEMBL document CHEMBL3046880, “Syntheses and herbicidal activities of novel triazolinone derivatives” (J Agric Food Chem, 2008).

Tests used:
Chenopodium album [1] = experiment: Herbicidal activity against Chenopodium album assessed as growth inhibition at 150 g of active ingredient/ha administered using post-emergence treatment measured 15 days post treatment protocol under greenhouse conditions; type: functional
Method in brief: (§1)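 Test agents were formulated as 100 g/L emulsified concentrates (DMF solvent, TW-80 emulsifier), diluted with water and sprayed postemergence on pot-grown weeds. Seeds were sown 1-3 cm deep in clay soil (pH 6.5, 1.6% organic matter, 37.3% clay, CEC […]) and grown at 15–30 °C in a greenhouse. Dicots were treated at the two-leaf stage. Untreated and DMF-treated plants served as controls. Activity was scored visually 15 days after treatment.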

Chenopodium album [2] = experiment: Herbicidal activity against Chenopodium album assessed as growth inhibition at 75 g of active ingredient/ha administered using post-emergence treatment measured 15 days post treatment protocol under greenhouse conditions; type: functional; method in brief: as §1
Echinochloa crus-galli [3] = experiment: Herbicidal activity against Echinochloa crus-galli (barnyard grass) assessed as growth inhibition at 75 g of active ingredient/ha administered using post-emergence treatment measured 15 days post treatment protocol under greenhouse conditions; type: functional; method in brief: as §1
Zea mays [4] = experiment: Phytotoxicity against Zea mays (maize) plant assessed as growth inhibition at 300 g of active ingredient/ha administered using post-emergence treatment measured 30 days post treatment protocol under greenhouse conditions; type: organism-based; conditions: in vivo, other, 720 h
Method in brief: (§2)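 Compounds were formulated as 100 g/L emulsified concentrates in DMF with TW-80 as emulsifier, then diluted with water to the required concentration. They were applied postemergence to pot-grown plants in a greenhouse. The soil was clay, pH 6.5, with 1.6% organic matter, 37.3% clay particles and CEC 12.1 mol/kg. Sulfentrazone served as the reference control.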

Echinochloa crus-galli [5] = experiment: Herbicidal activity against Echinochloa crus-galli (barnyard grass) assessed as growth inhibition at 150 g of active ingredient/ha administered using post-emergence treatment measured 15 days post treatment protocol under greenhouse conditions; type: functional; method in brief: as §1
Brassica napus = experiment: Phytotoxicity against Brassica napus (oilseed rape) assessed as growth inhibition at 150 g of active ingredient/ha administered using post-emergence treatment measured 30 days post treatment protocol under greenhouse conditions; type: organism-based; conditions: in vivo, other, 720 h; method in brief: as §2
Glycine max [6] = experiment: Phytotoxicity against Glycine max (soybean) plant assessed as growth inhibition at 450 g of active ingredient/ha administered using post-emergence treatment measured 30 days post treatment protocol under greenhouse conditions; type: organism-based; conditions: in vivo, other, 720 h; method in brief: as §2
[7] = Phytotoxicity against Oryza sativa (rice) plant assessed as growth inhibition at 150 g of active ingredient/ha administered using post-emergence treatment measured 30 days post treatment protocol under greenhouse conditions; type: organism-based; conditions: in vivo, read-out: GI; method in brief: as §2
Senna tora = experiment: Herbicidal activity against Senna tora assessed as growth inhibition at 150 g of active ingredient/ha administered using post-emergence treatment measured 15 days post treatment protocol under greenhouse conditions; type: functional; method in brief: as §1
[8] = Phytotoxicity against Oryza sativa (rice) plant assessed as growth inhibition at 75 g of active ingredient/ha administered using post-emergence treatment measured 30 days post treatment protocol under greenhouse conditions; type: organism-based; conditions: in vivo, read-out: GI; method in brief: as §2
[9] = Phytotoxicity against Brassica napus (oilseed rape) assessed as growth inhibition at 75 g of active ingredient/ha administered using post-emergence treatment measured 30 days post treatment protocol under greenhouse conditions; type: organism-based; conditions: in vivo, read-out: GI; method in brief: as §2
Cerastium arvense = experiment: Herbicidal activity against Cerastium arvense assessed as growth inhibition at 37.5 g of active ingredient/ha administered using post-emergence treatment measured 15 days post treatment protocol under greenhouse conditions; type: functional; method in brief: as §1
Amaranthus retroflexus [10] = experiment: Herbicidal activity against Amaranthus retroflexus assessed as growth inhibition at 37.5 g of active ingredient/ha administered using post-emergence treatment measured 15 days post treatment protocol under greenhouse conditions; type: functional; method in brief: as §1
Zea mays [11] = experiment: Phytotoxicity against Zea mays (maize) plant assessed as growth inhibition at 450 g of active ingredient/ha administered using post-emergence treatment measured 30 days post treatment protocol under greenhouse conditions; type: organism-based; conditions: in vivo, other, 720 h; method in brief: as §2
Glycine max [12] = experiment: Phytotoxicity against Glycine max (soybean) plant assessed as growth inhibition at 150 g of active ingredient/ha administered using post-emergence treatment measured 30 days post treatment protocol under greenhouse conditions; type: organism-based; conditions: in vivo, other, 720 h; method in brief: as §2
Portulaca oleracea [13] = experiment: Herbicidal activity against Portulaca oleracea assessed as growth inhibition at 37.5 g of active ingredient/ha administered using post-emergence treatment measured 15 days post treatment protocol under greenhouse conditions; type: functional; method in brief: as §1
Amaranthus retroflexus [14] = experiment: Herbicidal activity against Amaranthus retroflexus assessed as growth inhibition at 75 g of active ingredient/ha administered using post-emergence treatment measured 15 days post treatment protocol under greenhouse conditions; type: functional; method in brief: as §1
Triticum aestivum = experiment: Phytotoxicity against Triticum aestivum (wheat) plant assessed as growth inhibition at 450 g of active ingredient/ha administered using post-emergence treatment measured 30 days post treatment protocol under greenhouse conditions; type: organism-based; conditions: in vivo, other, 720 h; method in brief: as §2
Amaranthus retroflexus [15] = experiment: Herbicidal activity against Amaranthus retroflexus assessed as growth inhibition at 150 g of active ingredient/ha administered using post-emergence treatment measured 15 days post treatment protocol under greenhouse conditions; type: functional; method in brief: as §1
Echinochloa crus-galli [16] = experiment: Herbicidal activity against Echinochloa crus-galli (barnyard grass) assessed as growth inhibition at 37.5 g of active ingredient/ha administered using post-emergence treatment measured 15 days post treatment protocol under greenhouse conditions; type: functional; method in brief: as §1
Digitaria sanguinalis = experiment: Herbicidal activity against Digitaria sanguinalis (hairy crabgrass) assessed as growth inhibition at 75 g of active ingredient/ha administered using post-emergence treatment measured 15 days post treatment protocol under greenhouse conditions; type: functional; method in brief: as §1
Portulaca oleracea [17] = experiment: Herbicidal activity against Portulaca oleracea assessed as growth inhibition at 150 g of active ingredient/ha administered using post-emergence treatment measured 15 days post treatment protocol under greenhouse conditions; type: functional; method in brief: as §1

## CCS(=O)(=O)Nc1cc(-n2nc(C)n(Cc3ccccc3/C(=N\OC)C(=O)OC)c2=O)c(F)cc1Cl
Chenopodium album [1]
  growth inhibition (GI): >80%
Chenopodium album [2]
  growth inhibition (GI): >80%
Echinochloa crus-galli [3]
  growth inhibition (GI): 50%
Zea mays [4]
  Activity: Toxic
Echinochloa crus-galli [5]
  growth inhibition (GI): 50%
Brassica napus
  Activity: Toxic
Glycine max [6]
  Activity: Toxic
[7]
  inhibition at 720 h: 0%
Senna tora
  growth inhibition (GI): 100%
[8]
  inhibition at 720 h: 0%
[9]
  inhibition at 720 h: 80%
Cerastium arvense
  growth inhibition (GI): >80%
Amaranthus retroflexus [10]
  growth inhibition (GI): >80%
Zea mays [11]
  Activity: Toxic
Glycine max [12]
  Activity: Toxic
Portulaca oleracea [13]
  growth inhibition (GI): 100%
Amaranthus retroflexus [14]
  growth inhibition (GI): >80%
Triticum aestivum
  Activity: Toxic
Amaranthus retroflexus [15]
  growth inhibition (GI): 100%
Echinochloa crus-galli [16]
  growth inhibition (GI): <50%
Digitaria sanguinalis
  growth inhibition (GI): 50%
Portulaca oleracea [17]
  growth inhibition (GI): 100%
